Mdm2-MdmX inh: inhibitors of human Mdm2-MdmX association, primary screen, cell-based, luminescence, split luciferase, SaOS-2, uHTS; inhibition, % at 8 µM; AID 485346, 2010; SaOS-2 split-luciferase Mdm2/MdmX complementation; hit rate 3% among 330,000;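 active = inhibition of at least 50% at 8 µM in the primary screen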
Target sequence (O15151 whole entry, looked up): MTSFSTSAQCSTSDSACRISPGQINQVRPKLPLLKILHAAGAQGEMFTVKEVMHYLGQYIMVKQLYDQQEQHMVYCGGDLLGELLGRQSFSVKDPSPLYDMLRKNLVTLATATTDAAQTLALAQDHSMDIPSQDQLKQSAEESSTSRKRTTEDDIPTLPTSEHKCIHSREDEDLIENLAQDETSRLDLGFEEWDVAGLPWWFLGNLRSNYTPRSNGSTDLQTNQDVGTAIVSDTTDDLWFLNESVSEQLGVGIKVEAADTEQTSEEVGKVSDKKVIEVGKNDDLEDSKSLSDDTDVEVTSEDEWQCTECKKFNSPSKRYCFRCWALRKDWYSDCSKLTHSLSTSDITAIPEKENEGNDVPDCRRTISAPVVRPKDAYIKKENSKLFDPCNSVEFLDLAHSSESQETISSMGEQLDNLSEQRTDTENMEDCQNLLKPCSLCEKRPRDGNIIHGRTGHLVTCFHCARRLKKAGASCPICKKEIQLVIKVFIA
Target sequence (Q00987 whole entry, looked up): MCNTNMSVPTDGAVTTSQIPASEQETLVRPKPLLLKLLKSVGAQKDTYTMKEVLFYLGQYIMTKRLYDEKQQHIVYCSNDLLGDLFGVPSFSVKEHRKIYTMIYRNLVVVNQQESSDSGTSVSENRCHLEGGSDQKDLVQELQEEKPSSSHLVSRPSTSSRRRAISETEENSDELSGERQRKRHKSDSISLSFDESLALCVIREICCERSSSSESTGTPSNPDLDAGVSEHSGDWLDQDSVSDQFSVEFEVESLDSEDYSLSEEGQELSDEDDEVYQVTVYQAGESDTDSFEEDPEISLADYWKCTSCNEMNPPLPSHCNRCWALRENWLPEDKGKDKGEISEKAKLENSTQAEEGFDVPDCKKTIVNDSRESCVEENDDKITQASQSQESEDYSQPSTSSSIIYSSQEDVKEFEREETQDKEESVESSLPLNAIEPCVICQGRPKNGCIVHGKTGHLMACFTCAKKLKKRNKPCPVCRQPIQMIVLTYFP
CSC inhib: cancer stem cell viability inhibitors, primary screen, luminescence; cancer stem cell-like cells viability; inhibition, % at 7.5 µM; hit rate 1.1% among 300,000; in the data active = inhibition above about 75%; tested in HMLE shEcad cells
UPR XBP1 act: activators of adaptive XBP1 UPR arm, primary screen, cell-based, CHO-XBP1 luciferase reporter, luminescence, uHTS | IRE1-XBP1 UPR activation; percent of tunicamycin response, DMSO as zero | activation, % at 20 µM | hit rate 0.33% among 330,000 | AID 463104, 2010;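 active = versus positive control, 20 µM dose yields 30% or more activation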;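 note: 100% = tunicamycin at 10 µg/mL and 0% = DMSO only wells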
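Material – CHO cell line with stable XBP1 luciferase reporter · Buffer or medium – F12 plus 10% FBS · Compound – single point, 20 µM final compound, 1% DMSO · Schedule – 16-18 h cell attachment at 37 °C, then 6 h compound exposure · Signal – Steady-Glo luminescence read · Benchmarks – high control tunicamycin 10 µg/mL final, low control DMSO vehicle only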
Beta apoptosis: inhibitors of cytokine-induced beta cell apoptosis, primary screen, luminescence; INS-1E cytokine-induced death, ATP luminescence, 48 h; percent of positive-control rescue, neutral wells zero; protection from apoptosis, % (no concentration beside the values); hit rate 0.8% among 300,000;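 active = Every replicate reaches about 75%, or at least half do and their mean reaches it too, limit read from the data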;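 note: 0% = cytokine-treated negative control wells and 100% = positive control rescue; higher means more ATP so stronger rescue from cytokine killing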
SKKanGAS inh: S. pyogenes SKKanGAS growth inhibitors in kanamycin, primary screen, streptokinase expression inhibitor project, SKKanGAS strain, BacTiter-Glo luminescence; AID 1662, 2009; inhibition, % at 7.5 µM; hit rate 1.3% among 300,000; 6 h;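 active = mean replicate score, as percent of positive control median, at least 50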;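 note: strain carries kanamycin resistance gene driven by streptokinase promoter and grows in 40 µg/ml kanamycin; loss of luminescence reflects streptokinase promoter inhibition or plain growth inhibition; 0% = median of DMSO wells and 100% = positive control at its reference dose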
CHOP UPR activ: activators of apoptotic CHOP UPR arm, primary screen, cell-based, CHO-CHOP luciferase reporter, luminescence, uHTS | hit rate 0.34% among 330,000 | activation, % at 10 µM | UPR activation; percent of tunicamycin response over DMSO baseline;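 active = at 10 µM dose, activation of 40% or more, normalized to positive control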;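 note: 100% = tunicamycin at 10 µg/mL and 0% = DMSO alone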
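assay system = CHO CHOP reporter cells | amount = 500 CHO-CHOP cells per well | buffer or medium = F12 with 10% FBS | incubation = 16-18 h cell attachment, then 6 h compound exposure, 37 °C | detection = luminescence read with Steady-Glo | read-out = percent activation relative to tunicamycin control | controls = tunicamycin high control, DMSO low control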
Active calls of the source: *. Sampled rows, rich in hits. Any-hit rate of the full collection: about 4.8%.

How did CCSc1nccc(-c2nn(-c3ccc(C)cc3)ccc2=O)n1 do in these assays?
Mdm2-MdmX inh: 38; CSC inhib: 43; UPR XBP1 act: 0; Beta apoptosis: 4; SKKanGAS inh: 2; CHOP UPR activ: 0

Results for COc1ccc(-c2cc(=O)oc3c(C)c(OC(C)C(C)=O)ccc23)cc1 (stereo not given) ?
Mdm2-MdmX inh: 25; CSC inhib: 7; UPR XBP1 act: 1; Beta apoptosis: 6; SKKanGAS inh: 12; CHOP UPR activ: -1

What do the screens show for `O=C1ON=C(c2ccccc2[N+](=O)[O-])/C1=C/c1cccc([N+](=O)[O-])c1O`?
Mdm2-MdmX inh: 26; CSC inhib: -11; UPR XBP1 act: -2; Beta apoptosis: -2; CHOP UPR activ: 1

What do the screens show for `COC(=O)[C@]1(C)N[C@H](CN(C)C(=O)c2ccc(C)cc2)[C@@H]2C(=O)N(C)C(=O)[C@@H]21`?
Mdm2-MdmX inh: 7; UPR XBP1 act: 0; CHOP UPR activ: 0

Results for O=C(NC1CCCCC1)c1ccc(-n2cnnn2)cc1 ?
Mdm2-MdmX inh: 8; CSC inhib: -12; UPR XBP1 act: -1; Beta apoptosis: -8; SKKanGAS inh: -3; CHOP UPR activ: 1

Results for Cc1[nH]n(-c2ccccc2)c(=O)c1/C=N/NC(=O)c1ccccc1F ?
Mdm2-MdmX inh: 22; UPR XBP1 act: 0; SKKanGAS inh: 90*; CHOP UPR activ: 0

How did COc1ccc(NC(=O)N2CCCC(c3nc(-c4ccc(C(C)C)cc4)no3)C2)cc1 (stereo not given) do in these assays?
Mdm2-MdmX inh: -119; CSC inhib: 96*; UPR XBP1 act: 0; Beta apoptosis: 16; SKKanGAS inh: 3; CHOP UPR activ: 1

Results for Cc1ccc(N=C2SC(C(=O)Nc3ccc(OC(F)(F)F)cc3)C(N)=C2C(=O)Nc2c(C)cc(C)cc2C)cc1 (stereo not given) ?
CSC inhib: 106*; Beta apoptosis: 99*

How did Cc1cc(N2CCOCC2)n2nc(C)c(-c3ccc(Cl)cc3)c2n1 do in these assays?
Mdm2-MdmX inh: 21; CSC inhib: -5; UPR XBP1 act: 6; Beta apoptosis: -1; SKKanGAS inh: 9; CHOP UPR activ: 1

What do the screens show for `CCCCSc1ccc2nc(-c3ccc(C#N)cc3)cn2c1`?
Mdm2-MdmX inh: -30; CSC inhib: 23; UPR XBP1 act: 6; Beta apoptosis: 7; SKKanGAS inh: 54*; CHOP UPR activ: 0

What do the screens show for `Cc1cc(C)c2nc(N3C(=O)C(O)=C(C(=O)c4ccco4)C3c3ccco3)sc2c1` (stereo not given)?
Mdm2-MdmX inh: -15; CSC inhib: 13; UPR XBP1 act: 6; Beta apoptosis: -2; SKKanGAS inh: 78*; CHOP UPR activ: 6

How did CCN(CC)C(=O)COc1ccc2c3c(c(=O)oc2c1)CCCC3 do in these assays?
Mdm2-MdmX inh: -22; CSC inhib: -20; UPR XBP1 act: 1; Beta apoptosis: 0; SKKanGAS inh: -6; CHOP UPR activ: 3

Results for CCOc1cc(-c2sc(Nc3cc(C)ccc3OC)n[n+]2-c2ccccc2)ccc1OC ?
Mdm2-MdmX inh: 15; CSC inhib: 45; UPR XBP1 act: -2; Beta apoptosis: 94*; CHOP UPR activ: 3

How did O=C1CC(c2ccccc2)=NN1c1nc(-c2ccccc2)cs1 do in these assays?
Mdm2-MdmX inh: 4; CSC inhib: 44; UPR XBP1 act: 3; Beta apoptosis: -1; SKKanGAS inh: inconclusive; CHOP UPR activ: 2

Results for CC(C)(C)NC(=O)C(c1ccc(-c2ccccc2)cc1)N(C[C@H]1CC[C@@H]([C@@H]2CC[C@H](CO)O2)O1)C(=O)c1ccccc1F (stereo not given in full) ?
Mdm2-MdmX inh: 38; UPR XBP1 act: 1; CHOP UPR activ: 2

Results for CCc1cc(=O)oc2c(C)c(OCC(=O)NCCCN3CCCC3=O)ccc12 ?
Mdm2-MdmX inh: 8; CSC inhib: 1; UPR XBP1 act: 0; Beta apoptosis: 4; SKKanGAS inh: 0; CHOP UPR activ: -1

What do the screens show for `CCC(O)(CC)C(=O)N/N=C/c1cc(Br)cc(Br)c1O`?
Mdm2-MdmX inh: 43; CSC inhib: inconclusive; UPR XBP1 act: 1; Beta apoptosis: 28; SKKanGAS inh: 89*; CHOP UPR activ: -1

How did COc1ccc(C(=O)/C=C/c2ccc(OCc3ccccc3)cc2)cc1CSCC(=O)O do in these assays?
Mdm2-MdmX inh: 5; CSC inhib: 79*; UPR XBP1 act: -5; Beta apoptosis: 3; SKKanGAS inh: 36; CHOP UPR activ: 1

Results for Cc1cc(C)c(OCC(=O)Nc2ccccc2N2CCOCC2)c(C)c1 ?
Mdm2-MdmX inh: 16; CSC inhib: 19; UPR XBP1 act: 2; Beta apoptosis: 1; SKKanGAS inh: 4; CHOP UPR activ: 0

Results for O=C(CN(c1ccc(Cl)c(C(F)(F)F)c1)S(=O)(=O)c1ccccc1)N/N=C/c1cccc2c1OCCO2 ?
Mdm2-MdmX inh: 41; CSC inhib: 10; UPR XBP1 act: -2; Beta apoptosis: -5; SKKanGAS inh: 54*; CHOP UPR activ: 1

Results for CCOC(=O)c1ccccc1NC(=O)C1CCN(c2ncnc3sc(C)c(C)c23)CC1 ?
Mdm2-MdmX inh: 35; CSC inhib: 1; UPR XBP1 act: -2; Beta apoptosis: 6; SKKanGAS inh: 26; CHOP UPR activ: 0

What do the screens show for `Cc1nc2ccccc2c(=O)n1/N=C/c1c(O)ccc2ccccc12`?
Mdm2-MdmX inh: 31; CSC inhib: 2; UPR XBP1 act: -1; Beta apoptosis: 85*; SKKanGAS inh: 26; CHOP UPR activ: -2

Results for CC(CCc1ccccc1)NC(=O)CNC(=O)N1CC(=O)Nc2ccccc21 (stereo not given) ?
Mdm2-MdmX inh: -15; CSC inhib: -1; UPR XBP1 act: -2; Beta apoptosis: 3; SKKanGAS inh: -2; CHOP UPR activ: 0

What do the screens show for `Cc1cc(NC(=O)c2ccc(C)s2)n(-c2nc3ccccc3[nH]2)n1`?
Mdm2-MdmX inh: 23; CSC inhib: -2; UPR XBP1 act: 6; Beta apoptosis: 27; SKKanGAS inh: 52*; CHOP UPR activ: 3

What do the screens show for `COC(C(=O)Nc1ccnn1C1CCN(C(=O)c2ccc(C)cc2)CC1)c1ccccc1` (stereo not given)?
Mdm2-MdmX inh: 13; CSC inhib: 5; UPR XBP1 act: -2; Beta apoptosis: 6; SKKanGAS inh: 4; CHOP UPR activ: -2

How did O=C(Nc1ccc(N2CCCC2)c(S(=O)(=O)Nc2cccc(C(F)(F)F)c2)c1)c1cccs1 do in these assays?
Mdm2-MdmX inh: 15; CSC inhib: 15; UPR XBP1 act: -3; Beta apoptosis: 1; SKKanGAS inh: 52*; CHOP UPR activ: -2

From PubChem BioAssay
